From paper PMC3741069 (Biochemistry, 2013)
Changes are numbered by the printed parent chain.

Assays:
Assay in all cases: spectral perturbation titration
Type in all cases: binding
nitrate reductase (NarB) [1] = molecular target: T1, nitrate reductase (NarB) (Synechococcus elongatus, UniProt P39458, R84Q)
T1 sequence (P39458 15-729 R84Q): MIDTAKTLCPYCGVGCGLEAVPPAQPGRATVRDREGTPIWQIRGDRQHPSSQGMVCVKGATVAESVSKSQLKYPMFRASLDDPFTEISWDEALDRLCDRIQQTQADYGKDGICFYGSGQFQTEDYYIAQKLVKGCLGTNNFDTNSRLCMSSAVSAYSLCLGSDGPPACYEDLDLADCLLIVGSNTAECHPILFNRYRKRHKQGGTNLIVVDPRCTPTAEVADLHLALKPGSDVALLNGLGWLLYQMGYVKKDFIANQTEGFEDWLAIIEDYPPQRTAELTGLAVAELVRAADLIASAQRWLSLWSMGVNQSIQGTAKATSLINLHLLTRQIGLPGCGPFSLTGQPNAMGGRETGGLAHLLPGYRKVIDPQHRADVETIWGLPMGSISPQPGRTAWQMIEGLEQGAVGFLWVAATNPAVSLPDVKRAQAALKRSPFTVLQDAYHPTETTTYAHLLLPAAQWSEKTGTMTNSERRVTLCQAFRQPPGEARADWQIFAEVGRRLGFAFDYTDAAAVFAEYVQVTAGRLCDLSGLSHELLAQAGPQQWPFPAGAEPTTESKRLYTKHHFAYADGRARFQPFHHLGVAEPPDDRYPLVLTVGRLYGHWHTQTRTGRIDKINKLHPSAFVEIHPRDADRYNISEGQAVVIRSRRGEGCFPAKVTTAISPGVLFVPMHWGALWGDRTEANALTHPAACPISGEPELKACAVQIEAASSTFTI
Procedure, shortened: (§1)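 Single-residue NarB variants were made by site-directed mutagenesis and expressed and purified as for wild type (His6, Co affinity, DEAE, gel filtration). Complex formation with ferredoxin or nitrate was followed by difference absorbance at variant-specific wavelength pairs chosen for signal:noise. The change at saturating nitrate was taken as 100% complex. Kd came from fitting perturbation magnitude against ligand concentration to a single binding isotherm.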

nitrate reductase (NarB) [2] = molecular target: T2, nitrate reductase (NarB) (Synechococcus elongatus, UniProt P39458, K72R)
T2 sequence (P39458 15-729 K72R): T1 sequence (P39458 15-729 R84Q) with K58R, Q70R
Procedure, shortened: as §1

nitrate reductase (NarB) [3] = molecular target: T3, nitrate reductase (NarB) (Synechococcus elongatus, UniProt P39458, K144R)
T3 sequence (P39458 15-729 K144R): T1 sequence (P39458 15-729 R84Q) with Q70R, K130R
Procedure, shortened: as §1

## O=[N+]([O-])O [nitrate]
Nitrate reductase (NarB) [1]
  Kd: 5.5 ± 2.2 µM
Nitrate reductase (NarB) [2]
  Kd: 15.5 ± 5 µM
Nitrate reductase (NarB) [3]
  Kd: 13.4 ± 3 µM
